In PMC4136667 (Journal of Medicinal Chemistry, 2014):

Target: human ΔF508–CFTR (Homo sapiens, UniProt P13569, DEL508-508)
Test: ΔF508–CFTR corrector activity assay
Type: cell-based
Details: for Corrector activity (in words): ΔF508–CFTR FRT cells; for Vmax higher than benchmark bithiazole corr4a: difference to corr4a (475 μM/s); for Increase of Vmax compared to benchmark bithiazole corr4a: relative to corr4a
In short: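 FRT cells stably coexpressing human ΔF508–CFTR and YFP-H148Q/I152L were grown 24 h at 37 °C, then exposed 16–20 h to test compound at various concentrations, with DMSO vehicle and a bithiazole positive control. Cells were PBS-washed and given forskolin (20 μM) plus genistein (50 μM) for 20 min. Fluorescence (ex 500, em 535 nm) was recorded 2 s before and 12 s after adding iodide-for-chloride PBS. Initial rate came from an exponential fit, normalized to initial fluorescence. Vmax came from Hill fitting of concentration–activity data.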

| SMILES | Corrector activity (in words) | Vmax higher than benchmark bithiazole corr4a | Increase of Vmax compared to benchmark bithiazole corr4a |
| --- | --- | --- | --- |
| COc1ccc(Cl)cc1Nc1nc2c(s1)CCCCc1nc(N)sc1-2 [8a, N9-(5-Chloro-2-methoxyphenyl)-4,5,6,7-tetrahydrocycloocta[1,2-d:3,4-d′]bis(thiazole)-2,9-diamine] | modest correctors | – | – |
| COc1ccc(Cl)cc1Nc1nc2c(s1)CCCc1nc(N)sc1-2 [7a, N8-(5-Chloro-2-methoxyphenyl)-5,6-dihydro-4H-cyclohepta[1,2-d:3,4-d′]bis(thiazole)-2,8-diamine] | modest correctors | – | – |
| COC(=O)CCC(=O)Nc1nc2c(s1)-c1nc(Nc3cc(Cl)ccc3OC)sc1CCC2 [9e, Methyl 4-((8-((5-chloro-2-methoxyphenyl)amino)-5,6-dihydro-4H-cyclohepta[1,2-d:3,4-d′]bis(thiazole)-2-yl)amino)-4-oxobutanoate] | – | 200 µM/s | 1.5 fold |
| COc1ccc(Cl)cc1Nc1nc2c(s1)CCCCc1nc(NC(=O)C(C)C)sc1-2 [10c, N-(9-((5-Chloro-2-methoxyphenyl)amino)-4,5,6,7-tetrahydrocycloocta [1,2-d:3,4-d′]bis(thiazole)-2-yl)isobutyramide] | – | 200 µM/s | 1.5 fold |
